Columns and labels:
Canis familiaris [1] = assay: Peak response for contractility was determined in conscious Dog at the dose of 30 ug/kg by peroral administration and measured as% changes of control; conditions: route oral
[2] = test system: cardiac myofibrillar ATPase (Canis familiaris); assay: Shift induced by 30 uM of compound, of the [Ca2+] concentration required for half-maximal activation of the canine cardiac myofibrillar ATPase; conditions: Canis lupus familiaris
Canis familiaris [3] = assay: Peak response for heart rate was determined in conscious Dog at the dose of 30 ug/kg by peroral administration and measured as% changes of control; conditions: route oral
[4] = test system: cardiac myofibrillar ATPase (Canis familiaris); assay: Change in calcium-induced activation of canine cardiac myofibrillar ATPase at 200 uM; conditions: Canis lupus familiaris
[5] = Inhibition of dog left ventricle sarcoplasmic reticulum bound low-Km cAMP phosphodiesterase; parameters: species or system Canis lupus familiaris
How it was run: (§1)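 SR vesicles from dog left ventricle, isolated on a sucrose gradient after Ca2+ oxalate loading. Radiochemical assay at 30 °C with 1 µM [3H]cAMP, 12 mM Tris-HCl, 0.5 mM MgCl2, 137 mM NaCl and 20 mM glucose; products separated on Dowex after 5'-nucleotidase step. Less than 25% substrate hydrolysed. Triplicates at 10 concentrations (10^-9–10^-4 M), DMSO 1%. IC50 from Hill plot of mean curve over at least 3 preparations.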

[6] = target: Phosphodiesterase; PDE3 & PDE4; assay: Inhibition of dog left ventricle sarcoplasmic reticulum bound low-Km c-AMP phosphodiesterase; format: protein assay, Canis lupus familiaris
How it was run: as §1

[7] = test system: cardiac myofibrillar ATPase (Canis familiaris); assay: Shift induced by 200 uM of compound, of the [Ca2+] concentration required for half-maximal activation of the canine cardiac myofibrillar ATPase; conditions: Canis lupus familiaris
[8] = test system: cardiac myofibrillar ATPase (Canis familiaris); assay: Shift induced by 100 uM of compound, of the [Ca2+] concentration required for half-maximal activation of the canine cardiac myofibrillar ATPase; conditions: Canis lupus familiaris
[9] = test system: cardiac myofibrillar ATPase (Canis familiaris); assay: c[Ca2+] concentration required for half-maximal activation of the cardiac myofibrillar ATPase at 30 uM dose of the compound; conditions: Canis lupus familiaris
[10] = test system: cardiac myofibrillar ATPase (Canis familiaris); assay: c[Ca2+] concentration required for half-maximal activation of the cardiac myofibrillar ATPase at 100 uM dose of the compound; conditions: Canis lupus familiaris
[11] = test system: cardiac myofibrillar ATPase (Canis familiaris); assay: Shift induced by 1 uM of compound, of the [Ca2+] concentration required for half-maximal activation of the canine cardiac myofibrillar ATPase; conditions: Canis lupus familiaris
[12] = test system: cardiac myofibrillar ATPase (Canis familiaris); assay: Shift induced by 10 uM of compound, of the [Ca2+] concentration required for half-maximal activation of the canine cardiac myofibrillar ATPase; conditions: Canis lupus familiaris
[13] = test system: cardiac myofibrillar ATPase (Canis familiaris); assay: Shift induced by 3 uM of compound, of the [Ca2+] concentration required for half-maximal activation of the canine cardiac myofibrillar ATPase; conditions: Canis lupus familiaris

Question: For CC1SC(=O)NN=C1c1ccc2c(c1)C(C)(C)OC(=O)N2 (stereo not given), which Change (Canis familiaris [1]) is on record?
Answer: 67%

Question: What about the Delta pCa50 [2] of the same compound?
Answer: 0.15

Question: And the Change (Canis familiaris [3])?
Answer: 13%

Question: For CC1SC(=O)NN=C1c1ccc2c(c1)CC(C)(C)C(=O)N2 (stereo not given), which Change (Canis familiaris [1]) is on record?
Answer: 26%

Question: What about the Delta pCa50 [2] of the same compound?
Answer: 0.33

Question: And the Change (Canis familiaris [3])?
Answer: 24%

Question: Which Delta pCa50 [4] does the source give for O=C1Cc2cc(C3=NNC(=O)SC3)ccc2N1 here?
Answer: 0.08

Question: Which Delta pCa50 [2] does the source give for CC1SC(=O)NN=C1c1ccc2c(c1)C1(SCCS1)C(=O)N2 (stereo not given) here?
Answer: 0.57

Question: What about the IC50 [5] of the same compound?
Answer: 350 nM

Question: Which results are given for CC1SC(=O)NN=C1c1ccc2c(c1)C(C)(C)NC(=O)N2 (stereo not given)?
Answer: Change (Canis familiaris [1]): 38%; Delta pCa50 [2]: 0.24; Change (Canis familiaris [3]): 9%

Question: With CC1SC(=O)NN=C1c1ccc2c(c1)C1(CCCC1)C(=O)N2 (stereo not given) as the compound, how does the Delta pCa50 [2] read?
Answer: 0.35

Question: And the IC50 [6]?
Answer: 1100 nM

Question: With CC1(C)SC(=O)NN=C1c1ccc2c(c1)C(C)(C)C(=O)N2 as the compound, how does the IC50 [6] read?
Answer: 66000 nM

Question: What about the Delta pCa50 [4] of the same compound?
Answer: -0.02

Question: With CSC1C(=O)Nc2ccc(C3=NNC(=O)SC3)cc21 (stereo not given) as the compound, how does the Delta pCa50 [4] read?
Answer: 0.28

Question: Which Delta pCa50 [7] does the source give for CSC1(C)C(=O)Nc2ccc(C3=NNC(=O)SC3C)cc21 (stereo not given) here?
Answer: 0.33

Question: Which Delta pCa50 [2] does the source give for O=C1CCc2cc(C3=NNC(=O)SC3)ccc2N1 here?
Answer: 0

Question: With Cc1c(C2=NNC(=O)SC2C)ccc2c1C(C)(C)C(=O)N2 (stereo not given) as the compound, how does the Delta pCa50 [2] read?
Answer: -0.07

Question: And the IC50 [5]?
Answer: 9200 nM

Question: Which IC50 [5] does the source give for COc1cc([S+](C)[O-])ccc1-c1nc2cccnc2[nH]1 (stereo not given) [SULMAZOLE] here?
Answer: 140000 nM

Question: Which Delta pCa50 [4] does the source give for CC1(C)C(=O)Nc2ccc(C3=NNC(=O)SC3)cc21 here?
Answer: 0.16

Question: For Cc1cc2c(cc1C1=NNC(=O)SC1C)C(C)(C)C(=O)N2 (stereo not given), which Delta pCa50 [2] is on record?
Answer: -0.06

Question: What about the IC50 [6] of the same compound?
Answer: 3300 nM

Question: With CC1SC(=O)NN=C1c1ccc2c(c1)C(C)(C)CC(=O)N2 (stereo not given) as the compound, how does the Change (Canis familiaris [1]) read?
Answer: 21%

Question: And the Delta pCa50 [2]?
Answer: 0.45

Question: And the Change (Canis familiaris [3])?
Answer: 5%

Question: With CC1OC(=O)NN=C1c1ccc2c(c1)C(C)(C)C(=O)N2 (stereo not given) as the compound, how does the Delta pCa50 [8] read?
Answer: 0.04

Question: And the IC50 [6]?
Answer: 960 nM

Question: With CSC1(C)C(=O)Nc2ccc(C3=NNC(=O)CC3)cc21 (stereo not given) as the compound, how does the Delta pCa50 [4] read?
Answer: 0.07

Question: For CC1SC(=O)NN=C1c1ccc2c(c1)C(C)(C)C(=O)N2 (stereo not given), which Change (Canis familiaris [1]) is on record?
Answer: 73%

Question: And the Delta pCa50 [9]?
Answer: 0.09

Question: And the Delta pCa50 [10]?
Answer: 0.24

Question: What about the IC50 [6] of the same compound?
Answer: 330 nM

Question: And the Delta pCa50 [4]?
Answer: 0.31

Question: What about the Change (Canis familiaris [3]) of the same compound?
Answer: 8%

Question: With CSC1(C)C(=O)Nc2ccc(C3=NNC(=O)CC3C)cc21 (stereo not given) as the compound, how does the Delta pCa50 [4] read?
Answer: 0.11

Question: Which IC50 [6] does the source give for CSC1(C)C(=O)Nc2ccc(C3=NNC(=O)SC3)cc21 (stereo not given) here?
Answer: 1200 nM

Question: What about the Delta pCa50 [4] of the same compound?
Answer: 0.39

Question: Which Delta pCa50 [8] does the source give for CC1NC(=O)NN=C1c1ccc2c(c1)C(C)(C)C(=O)N2 (stereo not given) here?
Answer: -0.04

Question: What about the IC50 [6] of the same compound?
Answer: 170 nM

Question: Which Delta pCa50 [4] does the source give for CC1C(=O)Nc2ccc(C3=NNC(=O)SC3)cc21 (stereo not given) here?
Answer: 0.15

Question: For CC1(C)C(=O)Nc2ccc(C3=NNC(=O)CC3)cc21, which Delta pCa50 [7] is on record?
Answer: -0.04

Question: Which IC50 [6] does the source give for Cc1nc(O)c(N)cc1-c1ccccc1 here?
Answer: 18000 nM

Question: What about the Delta pCa50 [4] of the same compound?
Answer: 0.1

Question: What does the source list for CC1(C)C(=O)Nc2cc3[nH]c(-c4ccncc4)nc3cc21 [ADIBENDAN]?
Answer: IC50 [6]: 520 nM; Delta pCa50 [4]: 0.16

Question: With CC1SC(=O)NN=C1c1ccc2c(c1)C1(SCCCS1)C(=O)N2 (stereo not given) as the compound, how does the Delta pCa50 [11] read?
Answer: 0.12

Question: What about the Delta pCa50 [12] of the same compound?
Answer: 0.65

Question: What about the Delta pCa50 [13] of the same compound?
Answer: 0.48

Question: And the Delta pCa50 [2]?
Answer: 0.76

Question: What about the IC50 [5] of the same compound?
Answer: 260 nM

Question: For Cc1cc(C2=NNC(=O)SC2C)cc2c1NC(=O)C2(C)C (stereo not given), which Delta pCa50 [2] is on record?
Answer: 0.26

Question: What about the IC50 [5] of the same compound?
Answer: 240 nM

Question: Which Delta pCa50 [8] does the source give for CC1[Se]C(=O)NN=C1c1ccc2c(c1)C(C)(C)C(=O)N2 (stereo not given) here?
Answer: 0.3

Question: What about the IC50 [6] of the same compound?
Answer: 540 nM

Question: What does the source list for CC1CC(=O)NN=C1c1ccc2c(c1)C(C)(C)C(=O)N2 (stereo not given)?
Answer: Delta pCa50 [8]: -0.09; IC50 [6]: 240 nM

Question: With CC1SC(=O)NN=C1c1ccc2c(c1)C1(CC1)C(=O)N2 (stereo not given) as the compound, how does the Delta pCa50 [2] read?
Answer: 0.14

Question: And the IC50 [6]?
Answer: 36 nM

Question: Which Delta pCa50 [2] does the source give for CC1SC(=O)NN=C1c1ccc2c(c1)C1(CCCS1)C(=O)N2 (stereo not given) here?
Answer: 0.37

Question: What about the IC50 [6] of the same compound?
Answer: 1400 nM

Question: With CC1SC(=O)NN=C1c1ccc2c(c1)C1(CCCCC1)C(=O)N2 (stereo not given) as the compound, how does the Delta pCa50 [2] read?
Answer: 0.39

Question: And the IC50 [6]?
Answer: 1300 nM

Reference: ChEMBL document CHEMBL1126243, “A novel class of cardiotonic agents: synthesis and biological evaluation of 5-substituted 3,6-dihydrothiadiazin-2-ones with cyclic AMP phosphodiesterase inhibiting and myofibrillar calcium sensitizing properties” (J Med Chem, 1992)
